From ChEMBL document CHEMBL1140193, “Synthesis and anti-inflammatory evaluation of methylene bridged benzofuranyl imidazo[2,1-b][1,3,4]thiadiazoles” (Eur J Med Chem, 2008)

Key:
Rattus norvegicus [1] = test: Antiinflammatory activity in Wistar albino rat assessed as inhibition of carrageenan-induced paw oedema at 100 mg/kg, po measured 1 hr after carrageenan challenge; type: functional
Method in brief: (§1)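 Albino rats, 6 per group, dosed orally at 100 mg kg^-1; ibuprofen 100 mg kg^-1 as standard. One hour after dosing, 0.1 ml of 1% carrageenan with 2% gum acacia in normal saline injected subplantar into the right hind paw. Paw volume measured by plethysmometer; % inhibition versus control calculated. One-way ANOVA with Dunnett's t test.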

Rattus norvegicus [2] = test: Toxicity in Wistar albino rat assessed as induction of sedation up to 3 g/kg, po after 8 hrs; type: organism-based; details: in vivo, 3000 mg/kg
Method in brief: (§2)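 Acute toxicity: albino rats of either sex in groups of six, oral doses from 100 up to 3000 mg kg^-1. Rats observed continuously for 8 h for changes in motor activity, ataxia, tremors, convulsions, sedation and lacrimation. Ulceration and haemorrhagic spots also inspected.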

Rattus norvegicus [3] = test: Antiinflammatory activity in Wistar albino rat assessed as inhibition of carrageenan-induced paw oedema at 100 mg/kg, po measured 2 hrs after carrageenan challenge; type: functional; method in brief: as §1
Rattus norvegicus [4] = test: Antiinflammatory activity in Wistar albino rat assessed as inhibition of carrageenan-induced paw oedema at 100 mg/kg, po measured 5 hrs after carrageenan challenge; type: functional; method in brief: as §1
Rattus norvegicus [5] = test: Analgesic activity in Wistar albino rat […] assessed as increase in reaction time for tail withdrawal at 100 mg/kg, po after 180 mins by tail flick method; type: functional
Rattus norvegicus [6] = test: Toxicity in Wistar albino rat assessed as induction of convulsions and tremors up to 3 g/kg, po after 8 hrs; type: organism-based; details: in vivo, 3000 mg/kg; method in brief: as §2
Rattus norvegicus [7] = test: Toxicity in Wistar albino rat assessed as effect on motor activity up to 3 g/kg, po after 8 hrs; type: organism-based; details: in vivo, 3000 mg/kg; method in brief: as §2
Rattus norvegicus [8] = test: Antiinflammatory activity in Wistar albino rat assessed as inhibition of carrageenan-induced paw oedema at 100 mg/kg, po measured 4 hrs after carrageenan challenge; type: functional; method in brief: as §1
Rattus norvegicus [9] = test: Analgesic activity in Wistar albino rat […] assessed as reaction time for tail withdrawal at 100 mg/kg, po after 30 mins by tail flick method; type: functional
Rattus norvegicus [10] = test: Antiinflammatory activity in Wistar albino rat assessed as inhibition of carrageenan-induced paw oedema at 100 mg/kg, po measured 0.5 hrs after carrageenan challenge; type: functional; method in brief: as §1
Rattus norvegicus [11] = test: Toxicity in Wistar albino rat assessed as mortality up to 3 g/kg, po after 24 hrs; type: organism-based; details: in vivo, 3000 mg/kg
Method in brief: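 Albino rats of either sex, six per group, dosed orally from 100 up to 3000 mg kg^-1 body weight. Animals were watched continuously for 8 h for signs of acute toxicity such as altered motor activity, ataxia, tremors, convulsions, sedation and lacrimation, and were checked for mortality over a 24 h period. Food was withheld for 12 h before dosing.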

Rattus norvegicus [12] = test: Toxicity in Wistar albino rat assessed as induction of haemorrhagic spots up to 3 g/kg, po after 8 hrs; type: organism-based; details: in vivo, 3000 mg/kg; method in brief: as §2
Rattus norvegicus [13] = test: Antiinflammatory activity in Wistar albino rat assessed as inhibition of carrageenan-induced paw oedema at 100 mg/kg, po measured 3 hrs after carrageenan challenge; type: functional; method in brief: as §1
Rattus norvegicus [14] = test: Analgesic activity in Wistar albino rat […] assessed as reaction time for tail withdrawal at 100 mg/kg, po after 120 mins by tail flick method; type: functional
Method in brief: (§3)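 Rat tail-flick test: latency for the rat to withdraw its tail from hot water at 55 ± 0.5 °C. Drugs given orally. Reaction time in seconds read at 60, 90, 120 and 300 min after dosing. Treated animals compared with control and with a nimesulide standard. Wistar albino rats, 150-200 g, either sex; food withdrawn 12 h before and during testing.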

Rattus norvegicus [15] = test: Analgesic activity in Wistar albino rat […] assessed as reaction time for tail withdrawal at 100 mg/kg, po after 180 mins by tail flick method; type: functional
Rattus norvegicus [16] = test: Analgesic activity in Wistar albino rat […] assessed as reaction time for tail withdrawal at 100 mg/kg, po after 60 mins by tail flick method; type: functional; method in brief: as §3
Rattus norvegicus [17] = test: Analgesic activity in Wistar albino rat […] assessed as increase in reaction time for tail withdrawal at 100 mg/kg, po after 300 mins by tail flick method; type: functional; method in brief: as §3
Rattus norvegicus [18] = test: Toxicity in Wistar albino rat assessed as induction of gastric ulceration up to 3 g/kg, po after 8 hrs; type: organism-based, Stomach; details: in vivo, 3000 mg/kg; method in brief: as §2
Rattus norvegicus [19] = test: Analgesic activity in Wistar albino rat […] assessed as reaction time for tail withdrawal at 100 mg/kg, po after 300 mins by tail flick method; type: functional; method in brief: as §3

With Cc1ccc2c(Cc3nn4c(CO)c(-c5ccc(Br)cc5)nc4s3)coc2c1 the inhibition in vivo at 100 mg/kg (Rattus norvegicus [1]) was 7.2%, the Activity (Rattus norvegicus [2]) was “Non-toxic” and the inhibition in vivo at 100 mg/kg (Rattus norvegicus [3]) was 13.1%. The inhibition in vivo at 100 mg/kg (Rattus norvegicus [4]) was 47.3%, the Activity (Rattus norvegicus [5]) was 177.3% and the Activity (Rattus norvegicus [6]) was “Non-toxic”. The Activity (Rattus norvegicus [7]) was “Non-toxic”, the inhibition in vivo at 100 mg/kg (Rattus norvegicus [8]) was 44.9% and the Activity (Rattus norvegicus [9]) was 3.667 s. For the same compound, the inhibition in vivo at 100 mg/kg (Rattus norvegicus [10]) was 2.38%, the Activity (Rattus norvegicus [11]) was “Non-toxic” and the Activity (Rattus norvegicus [12]) was “Non-toxic”. The inhibition in vivo at 100 mg/kg (Rattus norvegicus [13]) was 36.6%, the Activity (Rattus norvegicus [14]) was 5.917 s and the Activity (Rattus norvegicus [15]) was 7.4 s. The Activity (Rattus norvegicus [16]) was 4.583 s, the Activity (Rattus norvegicus [17]) was 126.12% and the Activity (Rattus norvegicus [18]) was “Non-toxic”. The Activity (Rattus norvegicus [19]) was 6.067 s.
In the case of Cc1ccc2c(Cc3nn4c(CO)c(-c5ccc(Cl)cc5)nc4s3)coc2c1, the inhibition in vivo at 100 mg/kg (Rattus norvegicus [1]) is reported as 14.5%, the Activity (Rattus norvegicus [2]) is reported as “Non-toxic” and the inhibition in vivo at 100 mg/kg (Rattus norvegicus [3]) is reported as 28.9%. The inhibition in vivo at 100 mg/kg (Rattus norvegicus [4]) was 58.9%, the Activity (Rattus norvegicus [5]) was 165.85% and the Activity (Rattus norvegicus [6]) was “Non-toxic”. The Activity (Rattus norvegicus [7]) was “Non-toxic”, the inhibition in vivo at 100 mg/kg (Rattus norvegicus [8]) was 54.3% and the Activity (Rattus norvegicus [9]) was 3.65 s. The inhibition in vivo at 100 mg/kg (Rattus norvegicus [10]) was 9.61%, the Activity (Rattus norvegicus [11]) was “Non-toxic” and the Activity (Rattus norvegicus [12]) was “Non-toxic”. For the same compound, the inhibition in vivo at 100 mg/kg (Rattus norvegicus [13]) was 45.9%, the Activity (Rattus norvegicus [14]) was 5.467 s and the Activity (Rattus norvegicus [15]) was 7.133 s. For the same compound, the Activity (Rattus norvegicus [16]) was 4.35 s, the Activity (Rattus norvegicus [17]) was 102.49% and the Activity (Rattus norvegicus [18]) was “Non-toxic”. The Activity (Rattus norvegicus [19]) was 5.433 s.
In the case of Cc1ccc2c(Cc3nn4c(C=O)c(-c5ccc(Br)cc5)nc4s3)coc2c1, the inhibition in vivo at 100 mg/kg (Rattus norvegicus [1]) is reported as 12.4%, the Activity (Rattus norvegicus [2]) is reported as “Non-toxic” and the inhibition in vivo at 100 mg/kg (Rattus norvegicus [3]) is reported as 11.2%. The inhibition in vivo at 100 mg/kg (Rattus norvegicus [4]) was 12.4%, the Activity (Rattus norvegicus [5]) was 238.53% and the Activity (Rattus norvegicus [6]) was “Non-toxic”. The Activity (Rattus norvegicus [7]) was “Non-toxic”, the inhibition in vivo at 100 mg/kg (Rattus norvegicus [8]) was 10.2% and the Activity (Rattus norvegicus [9]) was 3.983 s. The inhibition in vivo at 100 mg/kg (Rattus norvegicus [10]) was 1.15%, the Activity (Rattus norvegicus [11]) was “Non-toxic” and the Activity (Rattus norvegicus [12]) was “Non-toxic”. It also gave an inhibition in vivo at 100 mg/kg (Rattus norvegicus [13]) of 10.8%, an Activity (Rattus norvegicus [14]) of 6.5 s and an Activity (Rattus norvegicus [15]) of 9.083 s. For the same compound, the Activity (Rattus norvegicus [16]) was 4.433 s, the Activity (Rattus norvegicus [17]) was 181.4% and the Activity (Rattus norvegicus [18]) was “Non-toxic”. For the same compound, the Activity (Rattus norvegicus [19]) was 7.55 s.
In the case of Cc1ccc2c(Cc3nn4cc(-c5ccc(Br)cc5)nc4s3)coc2c1, the inhibition in vivo at 100 mg/kg (Rattus norvegicus [1]) is reported as 10.3%, the Activity (Rattus norvegicus [2]) is reported as “Non-toxic” and the inhibition in vivo at 100 mg/kg (Rattus norvegicus [3]) is reported as 12%. For the same compound, the inhibition in vivo at 100 mg/kg (Rattus norvegicus [4]) was 22.5%, the Activity (Rattus norvegicus [5]) was 0.633% and the Activity (Rattus norvegicus [6]) was “Non-toxic”. The Activity (Rattus norvegicus [7]) was “Non-toxic”, the inhibition in vivo at 100 mg/kg (Rattus norvegicus [8]) was 11.1% and the Activity (Rattus norvegicus [9]) was 2.65 s. For the same compound, the inhibition in vivo at 100 mg/kg (Rattus norvegicus [10]) was 6%, the Activity (Rattus norvegicus [11]) was “Non-toxic” and the Activity (Rattus norvegicus [12]) was “Non-toxic”. The inhibition in vivo at 100 mg/kg (Rattus norvegicus [13]) was 10.8%, the Activity (Rattus norvegicus [14]) was 2.583 s and the Activity (Rattus norvegicus [15]) was 2.7 s. For the same compound, the Activity (Rattus norvegicus [16]) was 2.667 s, the Activity (Rattus norvegicus [17]) was 0% and the Activity (Rattus norvegicus [18]) was “Non-toxic”. It also gave an Activity (Rattus norvegicus [19]) of 2.683 s.
With CC(C)Cc1ccc(C(C)C(=O)O)cc1 (centres undefined) [IBUPROFEN] the inhibition in vivo at 100 mg/kg (Rattus norvegicus [1]) was 42.3%, the inhibition in vivo at 100 mg/kg (Rattus norvegicus [3]) was 42.9% and the inhibition in vivo at 100 mg/kg (Rattus norvegicus [4]) was 72.9%. The inhibition in vivo at 100 mg/kg (Rattus norvegicus [8]) was 66.1%, the inhibition in vivo at 100 mg/kg (Rattus norvegicus [10]) was 42.1% and the inhibition in vivo at 100 mg/kg (Rattus norvegicus [13]) was 60%.
Work on CS(=O)(=O)Nc1ccc([N+](=O)[O-])cc1Oc1ccccc1 [NIMESULIDE] yielded an Activity (Rattus norvegicus [5]) of 260.9%, an Activity (Rattus norvegicus [9]) of 5.1 s and an Activity (Rattus norvegicus [14]) of 8.65 s. For the same compound, the Activity (Rattus norvegicus [15]) was 9.683 s, the Activity (Rattus norvegicus [16]) was 7.683 s and the Activity (Rattus norvegicus [17]) was 218.67%. For the same compound, the Activity (Rattus norvegicus [19]) was 8.55 s.
